Screening data as filed in PubChem.
NR2E3 ag-1: activates human NR2E3 receptor | actives 0.35% (n = 360,000) | CHO-S Gal4-NCOR/VP16-NR2E3 two-hybrid, luciferase | AID 602229 | Q9Y5X4 | inhibition of corepressor binding, % at 3.98 µM;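 active means inhibition above the mean of all tested compounds plus 3 SD, cut at about 70% in these data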;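 further: 0% = DMSO with NR2E3 transfected cells and 100% = cells lacking NR2E3 construct; higher means lower luciferase signal from less NR2E3 corepressor binding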
Rev-erbA mod: modulates human Rev-erb alpha binding to DNA; P20393; Rev-erbα–FITC-DNA binding, fluorescence polarization, 90 min; activity, % at 10 µM; actives 0.79% (n = 370,000); AID 1259318;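 active means activity above about 14%, limit read from the data; passing the limit was not always enough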;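 further: 0% = DMSO wells with 35 nM protein and 100% = DMSO wells with 750 nM protein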
Target sequence (P20393 whole entry, looked up): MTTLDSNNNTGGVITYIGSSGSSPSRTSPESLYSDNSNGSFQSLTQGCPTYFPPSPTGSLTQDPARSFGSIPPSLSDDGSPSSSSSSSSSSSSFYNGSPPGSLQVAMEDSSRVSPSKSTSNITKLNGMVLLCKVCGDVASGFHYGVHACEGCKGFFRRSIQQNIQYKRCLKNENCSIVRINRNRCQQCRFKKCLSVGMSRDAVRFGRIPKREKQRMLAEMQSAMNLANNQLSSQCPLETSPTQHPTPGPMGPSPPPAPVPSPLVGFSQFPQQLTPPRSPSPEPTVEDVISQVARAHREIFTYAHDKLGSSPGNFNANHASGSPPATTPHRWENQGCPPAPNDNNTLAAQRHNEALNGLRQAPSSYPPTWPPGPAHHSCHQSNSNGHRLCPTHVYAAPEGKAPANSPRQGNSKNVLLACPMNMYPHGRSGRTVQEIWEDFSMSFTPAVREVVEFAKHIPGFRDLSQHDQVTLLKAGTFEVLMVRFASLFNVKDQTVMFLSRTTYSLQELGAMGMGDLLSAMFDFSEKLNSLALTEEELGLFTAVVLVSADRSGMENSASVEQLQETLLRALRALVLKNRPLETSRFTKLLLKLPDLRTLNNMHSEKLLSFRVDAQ
MC4R antagonist: blocks human MC4R cAMP signaling. MC4R-expressing cells, MTII-stimulated cAMP, LANCE TR-FRET. inhibition, % at 6.5 µM. actives 0.48% (n = 360,000);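 active means inhibition above its plate's cutoff, the mean of tested wells on that plate plus 3 SD, cut at about 29% in these data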;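 further: 0% = Melanotan II alone and 100% = Melanotan II plus saturating MCL0020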
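Assay system: U2OS cells stably expressing human melanocortin 4 receptor (MC4R) / Dosing: 6.5 µM / Timing: compound 30 min, challenge 1 h, detection 1 h / Measured by: Eu-cAMP/anti-cAMP TR-FRET, emission 671 nm / Replicates: singlicate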
NR2E3 ag-2: NR2E3 (human) agonism; Q9Y5X4; GST-NR2E3/biotin-RetCOR TR-FRET, 1536-well; inhibition of corepressor binding, % at 4.78 µM; actives 0.12% (n = 320,000); AID 2300;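 active means percent inhibition above the cutoff of mean plus 3 SD of all tested compounds, set per screening campaign, cut at about 20% in these data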;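 further: 0% = DMSO wells and 100% = biotin wells as full block of FRET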
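Test system: GST-NR2E3 and biotin-RetCOR proteins | Quantity: 1.35 nM GST-tagged NR2E3 final | Medium: Tris pH 7.5 | Also added: 7 nM biotin-RetCOR | Dosing: Compound at 4.8 µM, single dose | Timing: 5 h at 4 °C | Detection: Time-resolved FRET | Read-out basis: Percent inhibition | Benchmarks: Biotin wells as high control, 0.6% DMSO wells as low control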
PG9 Ab binder: binds the HIV-1 gp120 antibody PG9. actives 0.43% (n = 360,000). TR-FRET gp120-PG9 antibody binding. AID 624416. inhibition, % at 6.7 µM; in the data active means inhibition above about 8.5%
MC4R ag barr: agonists of human melanocortin 4 receptor (MC4R) beta-arrestin; P32245; U2OS MC4R beta-arrestin complementation, luminescence; percent of melanotan II response, DMSO zero; activation, % at 8.9 µM; actives 0.98% (n = 360,000);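 active means activation above a per-plate cutoff, the mean activation of sample wells on that plate plus 3 SD, cut at about 8% in these data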
PG9 binder conf: PG9 antibody binding, confirmed; shares compounds with PG9 Ab binder; TR-FRET PG9 antibody binding, biochemical; inhibition, % at 6.7 µM; actives 90% (n = 1,500); in the data active means inhibition above about 9%
PGV04 Ab binding: PGV04 control antibody binding, counter-screen; shares compounds with PG9 Ab binder; TR-FRET PGV04 antibody-gp120 binding, biochemical; inhibition, % at 6.7 µM; actives 95% (n = 1,500); AID 651604; in the data active means inhibition above about 9.5%
PG9 binder DR: PG9 antibody binding, dose response. TR-FRET PG9 antibody-gp120 binding inhibition. AID 651848. 95 tested, under 10 active. shares compounds with PG9 Ab binder. IC50, µM; in the data active means IC50 below about 10 µM
PGV04 binding DR: binds control antibody PGV04 in PG9 counter-screen; shares compounds with PG9 Ab binder; TR-FRET binding to control antibody PGV04; IC50, µM; actives 20% (n = 95)
PG126 DR counter: PG126 binding, dose response counter-screen; IC50, µM; shares compounds with PG9 Ab binder; actives 20% (n = 95); TR-FRET binding to antibody PG126, counterscreen
NR1D1 mod conf: Rev-erb alpha (human) modulation, hit confirmation; shares compounds with Rev-erbA mod; Rev-erb alpha FITC-DNA binding, fluorescence polarization, 90 min; activation, % at 25 µM; actives 61% (n = 3,000);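 active means activation at or above a set limit, or at least 3 SD above the negative control mean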;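 further: 0% = 35 nM protein with DMSO and 100% = 750 nM protein high control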
RORg DNA counter: affects RORgamma DNA binding in a Rev-erb alpha counter-screen; shares compounds with Rev-erbA mod; purified RORgamma protein-FITC-DNA binding, fluorescence polarization; IC50, µM; actives 8% (n = 910);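 active means Compounds whose fitted half-maximal concentration for disrupting protein-DNA binding is below 10 micromolar; the record names Rev-erb in its text, so the target is in doubt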
* hit, by the source's call; i = inactive; nt = no result shown. This is a sample that favours compounds with a hit; in the whole collection about 2.7% have one here. Unless noted, no stated cut-off is given here; in the data, active means IC50 below about 9 µM; inactive means the rest.

SMILES | NR2E3 ag-1 | Rev-erbA mod | MC4R antagonist | NR2E3 ag-2 | PG9 Ab binder | MC4R ag barr | PG9 binder conf | PGV04 Ab binding | NR1D1 mod conf | others
N#Cc1cc(C#N)c(N2CCN(c3cccc(Cl)n3)CC2)nc1N | -71 | 26* | 2 | 2 | -2 | -3 | nt | nt | 71* | RORg DNA counter=i
CC1Cc2ccccc2N1C(=O)COC(=O)c1cc(Br)ccc1O (centres undefined) | -15 | 35* | 4 | -1 | 20* | -2 | 6 | 8 | 25*
O=C(OCCN1C(=O)c2cccc3c(N4CCOCC4)ccc(c23)C1=O)c1ccc(Cl)cc1Cl | -18 | 260* | -13 | -1 | 1 | -2 | nt | nt | 206* | RORg DNA counter=4.5*
O=C(Nc1cc(S(=O)(=O)N2CCOCC2)ccc1O)c1ccc(NS(=O)(=O)c2ccc(Cl)s2)cc1 | 18 | 3 | -3 | 1 | 2 | 3 | nt | nt | nt
CCC(=O)c1cn(CC(=O)Nc2ccccc2Cl)c2ccccc12 | 11 | 80* | 19 | 3 | 11* | 0 | 14* | 15* | 44* | RORg DNA counter=>40
NS(=O)(=O)c1ccc(CCNC(=O)c2cc(-c3ccc(Br)cc3)nc3ccccc23)cc1 | -26 | 17 | 11 | 1 | 6 | -2 | nt | nt | nt
O=C(COc1ccccc1)Nc1nc2cc3c(cc2s1)OCO3 | -46 | 41* | 1 | 1 | 21* | 2 | 33* | 46* | 15
COc1ccc(-n2c(SCC(=O)Nc3ccc(C(N)=O)cc3)nc3c([nH]c4ccccc43)c2=O)cc1OC | 13 | 7 | -2 | 4 | 2 | -1 | nt | nt | nt
N#Cc1ccc(-c2nc3ccc(Br)cn3c2Cc2ccccc2)cc1 | -37 | 22* | -1 | nt | 10* | 0 | 14* | 23* | 14*
Cn1nc(C(=O)OCC(=O)NCc2ccc(Cl)cc2Cl)c2ccccc2c1=O | -9 | 18* | -1 | nt | 1 | -1 | nt | nt | 20*
CC(C)c1ccc(-c2c(C#N)c(N)nc(SCC(=O)N3CCCCCC3)c2C#N)cc1 | nt | 52* | nt | 3 | 83* | nt | 89* | 92* | 9
CS(=O)(=O)Nc1ccccc1C(=O)Nc1cc2c(cc1C(=O)O)OCCCO2 | -13 | 0 | 22 | 1 | 1 | 1 | nt | nt | nt
Cc1cc(=O)c2cccc(Br)c2[nH]1 | 5 | -1 | 4 | 0 | 0 | 1 | nt | nt | nt
O=c1ccc(-c2ccc(S(=O)(=O)N3CCN(c4ccccc4)CC3)o2)n[nH]1 | 0 | 120* | 4 | 12 | 25* | -1 | 43* | 48* | 62* | RORg DNA counter=>40
COC(=O)CSc1nc2cc3c(cc2cc1C#N)OCO3 | -102 | 58* | -3 | -2 | 15* | 4 | 33* | 71* | 23*
Cc1c(N=C2N=C(NC(=O)c3ccc(F)cc3)c3ccccc32)c(=O)n(-c2ccccc2)n1C | -25 | 92* | 8 | -1 | 0 | 0 | nt | nt | 51*
COCc1cc(C)nc(Nc2ccc(C)c(C)c2)c1C#N | -28 | 25* | 5 | 10 | 31* | 2 | 29* | 46* | 11
CCc1ccccc1NC(=O)c1nnn(CC(=O)Nc2cccc(C)c2C)c1N | 10 | 35* | -5 | 6 | 41* | 0 | 41* | 48* | 42*
CCCn1c(OC)nc2c1c(=O)n(C)c(=O)n2C | -22 | -8 | 5 | -3 | -1 | 1 | nt | nt | nt
O=C1NC(=O)/C(=C/c2ccccc2Cl)N1 | -17 | -4 | -10 | -1 | -2 | -2 | nt | nt | nt
Cc1nn(C)c(=S)n1-c1ccc(Cl)cc1 | -18 | 0 | 12 | 2 | 1 | -5 | nt | nt | nt
Cc1ccc([C@H]2C(C(=O)O)=CC[C@@H](c3ccc(Cl)cc3)N2S(=O)(=O)c2ccc(C)cc2)cc1 | 26 | -3 | 6 | nt | 0 | 3 | nt | nt | nt
Cc1ccc(NC2=C/C(=N/S(=O)(=O)c3cccs3)c3ccccc3C2=O)cc1C | -20 | 2 | -4 | 1 | -4 | 1 | nt | nt | nt
COc1ccc(CNC(=O)CN(C(=O)c2snc(C(N)=O)c2N)c2ccc(F)cc2)cc1 | -7 | -4 | 0 | 2 | -2 | -3 | nt | nt | nt
Cc1nc(SCC(=O)Nc2ccccc2)c2oc3ccccc3c2n1 | 0 | 781* | -2 | 11 | 95* | 8 | 96* | 99* | 666* | RORg DNA counter=>40
SMILES | NR2E3 ag-1 | Rev-erbA mod | MC4R antagonist | NR2E3 ag-2 | PG9 Ab binder | MC4R ag barr | PG9 binder conf | PGV04 Ab binding | NR1D1 mod conf | others
COc1cc2cc(C(=O)N(C)Cc3ccccc3)[nH]c2cc1OC | 11 | 31* | 7 | nt | 16* | -2 | 15* | 22* | 12
CC1(Cc2ccccc2OC(F)(F)F)C(=O)Nc2ccc(-c3ccsc3)cc21 (centres undefined) | 9 | 72* | 3 | nt | -2 | 1 | nt | nt | 90* | RORg DNA counter=i
COc1ccc(S(=O)(=O)N2CCN(C(=O)c3cc4c(s3)CCCC4)CC2)cc1 | 2 | -2 | -6 | 1 | 0 | -2 | nt | nt | nt
COc1ccc(-c2nc3ncccn3c2Nc2ccccc2)cc1 | -34 | -4 | 5 | -4 | -4 | -2 | nt | nt | nt
N#Cc1c(N)nc(SCC(=O)NC2CCCCC2)c(C#N)c1-c1ccc(Cl)cc1 | 14 | 24* | -6 | 4 | 18* | 2 | 26* | 29* | 25*
NS(=O)(=O)c1ccc(CCNC(=O)c2cc(-c3ccccn3)nc3ccc(Br)cc23)cc1 | 4 | 34* | 16 | -119 | 17* | -1 | 31* | 63* | 30* | RORg DNA counter=>40
CCSc1nnc(NC(=O)c2cc3c(s2)CCCC3)s1 | -6 | 33* | -7 | 4 | 12* | 6 | 23* | 18* | 38* | PG9 binder DR=>67;PGV04 binding DR=i;PG126 DR counter=i;RORg DNA counter=>40
Cc1cc(C)n(-c2nc(C)nc(N)n2)n1 | -30 | 0 | 10 | -2 | 0 | 0 | nt | nt | nt
